From ChEMBL document CHEMBL3259528, “Exploring 5-nitrofuran derivatives against nosocomial pathogens: synthesis, antimicrobial activity and chemometric analysis” (2014)
Converted amounts (≈) assume the structure as drawn. The source made the active and inactive calls. The rule behind the calls is not given here.

Experiments:
[1] = system: Staphylococcus aureus; assay: Antimicrobial activity against Staphylococcus aureus ATCC 29213 after 18 hrs by modified broth microdilution method; format: functional
Outline: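 PGI90, the concentration giving 90% growth inhibition, fitted with an exponential growth curve from at least seven concentrations of the MIC assay. Inhibition % = [(Ac − Ap)/Ac] × 100 from A620 of drug-free control versus drug-treated culture. Checked by a modified broth microdilution (Phase 2).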

[2] = system: Staphylococcus aureus; assay: Antimicrobial activity against Staphylococcus aureus ATCC 29213 after 24 to 48 hrs by two-fold broth microdilution method; format: functional
[3] = system: Escherichia coli; assay: Antimicrobial activity against Escherichia coli ATCC 25922 after 24 to 48 hrs by two-fold broth microdilution method; format: functional
[4] = system: Candida albicans; assay: Antimicrobial activity against Candida albicans ATCC 537Y after 48 hrs by two-fold broth microdilution method; format: functional
Outline: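 Two-fold serial dilutions in RPMI 1640 per CLSI M27-A2. Stocks in DMSO/RPMI 1:20 v/v. Test range 1.0–64 µM. Inoculum set to 0.5 McFarland, then diluted in saline and RPMI 1640. Plates held at 35 °C for 48 h. MIC is the lowest concentration giving prominent growth reduction. Run in triplicate.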

[5] = system: Enterococcus faecalis; assay: Antimicrobial activity against Enterococcus faecalis ATCC 29212 after 24 to 48 hrs by two-fold broth microdilution method; format: functional
[6] = system: Klebsiella pneumoniae; assay: Antimicrobial activity against Klebsiella pneumoniae ATCC 700603 at 128 uM after 24 to 48 hrs by two-fold broth microdilution method; format: functional, organism-based
Outline: (§1)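 Antibacterial microdilution in CAMH, inoculum 0.5 McFarland diluted in saline/CAMH, 35 °C for 18 h, with further reads at 24 and 48 h. Activity is scored at the maximum tested concentration, 128 µM. Triplicate.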

[7] = system: Enterobacter cloacae; assay: Antimicrobial activity against Enterobacter cloacae ATCC 23355 at 128 uM after 24 to 48 hrs by two-fold broth microdilution method; format: functional, organism-based; outline: as §1
[8] = system: Serratia marcescens; assay: Antimicrobial activity against Serratia marcescens ATCC 14576 at 128 uM after 24 to 48 hrs by two-fold broth microdilution method; format: functional, organism-based; outline: as §1
[9] = system: Serratia marcescens; assay: Antimicrobial activity against Serratia marcescens ATCC 14576 after 24 to 48 hrs by two-fold broth microdilution method; format: functional
[10] = system: Candida albicans; assay: Antimicrobial activity against Candida albicans ATCC 537Y at 64 uM after 48 hrs by two-fold broth microdilution method; format: functional, organism-based
Outline: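 Single top concentration of the antifungal microdilution: RPMI 1640, inoculum 0.5 McFarland diluted in saline/RPMI, 35 °C for 48 h. Activity is judged at the highest tested level, 64 µM. Run in triplicate.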

[11] = system: Escherichia coli; assay: Antimicrobial activity against Escherichia coli ATCC 25922 at 128 uM after 24 to 48 hrs by two-fold broth microdilution method; format: functional, organism-based; outline: as §1

Structure (SMILES) | log(1/MIC>90) [1] | MIC [2] [µM] | MIC90 [2] [µM] | MIC [3] [µM] | MIC90 [3] [µM] | MIC [4] [µM] | MIC90 [4] [µM] | MIC [5] [µM] | MIC90 [5] [µM] | Activity [6] | Activity [7] | Activity [8] | MIC [9] [µM] | MIC90 [9] [µM] | Activity [10] | Activity [11]
COc1ccc(C(=O)N/N=C/c2ccc([N+](=O)[O-])o2)cc1 | 5.39 | 4 (≈ 1.16 µg/mL) | 4.11 (≈ 1.19 µg/mL) | 32 (≈ 9.26 µg/mL) | 84 (≈ 24.3 µg/mL) | 32 (≈ 9.26 µg/mL) | 54.6 (≈ 15.8 µg/mL) | 8 (≈ 2.31 µg/mL) | 14.6 (≈ 4.23 µg/mL) | inactive | inactive | inactive |  |  |  | 
O=C(N/N=C/c1ccc([N+](=O)[O-])o1)c1ccc(F)cc1 | 5.18 | 2 (≈ 0.554 µg/mL) | 6.64 (≈ 1.84 µg/mL) | 32 (≈ 8.87 µg/mL) | 44.1 (≈ 12.2 µg/mL) | 32 (≈ 8.87 µg/mL) | 57 (≈ 15.8 µg/mL) | 64 (≈ 17.7 µg/mL) | 71.2 (≈ 19.7 µg/mL) | inactive | inactive |  | 64 (≈ 17.7 µg/mL) | 104 (≈ 28.9 µg/mL) |  | 
CCc1ccc(C(=O)N/N=C/c2ccc([N+](=O)[O-])o2)cc1 | 5.43 | 4 (≈ 1.15 µg/mL) | 3.68 (≈ 1.06 µg/mL) | 64 (≈ 18.4 µg/mL) | 110 (≈ 31.7 µg/mL) | 32 (≈ 9.19 µg/mL) | 54 (≈ 15.5 µg/mL) | 64 (≈ 18.4 µg/mL) | 69.1 (≈ 19.9 µg/mL) | inactive | inactive | inactive |  |  |  | 
Cc1cc(NS(=O)(=O)c2ccc(N)cc2)no1 [SULFAMETHOXAZOLE] |  |  |  | 16 (≈ 4.05 µg/mL) |  |  |  |  |  |  |  | inactive |  |  |  | 
CC(=O)N1N=C(c2ccc(I)cc2)OC1c1ccc([N+](=O)[O-])o1 (stereo unspecified) | 5.13 | 4 (≈ 1.71 µg/mL) | 6.29 (≈ 2.69 µg/mL) |  |  |  |  |  |  | inactive | inactive | inactive |  |  | inactive | inactive
Cc1ccc(C(=O)N/N=C/c2ccc([N+](=O)[O-])o2)cc1 | 4.97 | 8 (≈ 2.19 µg/mL) | 9.42 (≈ 2.57 µg/mL) |  |  | 32 (≈ 8.74 µg/mL) | 58.3 (≈ 15.9 µg/mL) | 8 (≈ 2.19 µg/mL) | 14.2 (≈ 3.87 µg/mL) | inactive | inactive | inactive |  |  |  | inactive
CCCCOc1ccc(C(=O)N/N=C/c2ccc([N+](=O)[O-])o2)cc1 | 5.38 | 2 (≈ 0.663 µg/mL) | 4.14 (≈ 1.37 µg/mL) |  |  |  |  | 16 (≈ 5.3 µg/mL) | 24.1 (≈ 7.97 µg/mL) | inactive | inactive | inactive |  |  | inactive | inactive
CC(=O)N1N=C(c2ccc(C)cc2)OC1c1ccc([N+](=O)[O-])o1 (stereo unspecified) | 4.91 | 8 (≈ 2.52 µg/mL) | 12.2 (≈ 3.85 µg/mL) |  |  | 32 (≈ 10.1 µg/mL) | 49.9 (≈ 15.7 µg/mL) |  |  | inactive | inactive | inactive |  |  |  | inactive
CCCCOc1ccc(C2=NN(C(C)=O)C(c3ccc([N+](=O)[O-])o3)O2)cc1 (stereo unspecified) | 4.77 | 16 (≈ 5.97 µg/mL) | 16.9 (≈ 6.3 µg/mL) | 64 (≈ 23.9 µg/mL) | 77.9 (≈ 29.1 µg/mL) | 32 (≈ 11.9 µg/mL) | 41 (≈ 15.3 µg/mL) |  |  | inactive | inactive | inactive |  |  |  | 
O=C(N/N=C/c1ccc([N+](=O)[O-])o1)c1ccc(Cl)cc1Cl | 5.13 | 4 (≈ 1.31 µg/mL) | 4.83 (≈ 1.58 µg/mL) | 64 (≈ 21 µg/mL) | 87.7 (≈ 28.8 µg/mL) | 32 (≈ 10.5 µg/mL) | 48 (≈ 15.8 µg/mL) | 32 (≈ 10.5 µg/mL) | 58.7 (≈ 19.3 µg/mL) | inactive | inactive | inactive |  |  |  | 
CCOc1ccc(C(=O)N/N=C/c2ccc([N+](=O)[O-])o2)cc1 | 5.43 | 2 (≈ 0.607 µg/mL) | 3.7 (≈ 1.12 µg/mL) |  |  |  |  | 32 (≈ 9.7 µg/mL) | 34.9 (≈ 10.6 µg/mL) | inactive | inactive | inactive |  |  | inactive | inactive
O=C(N/N=C/c1ccc([N+](=O)[O-])o1)c1ccc(Cl)cc1 | 5.26 | 4 (≈ 1.17 µg/mL) | 5.52 (≈ 1.62 µg/mL) | 64 (≈ 18.8 µg/mL) | 102 (≈ 30 µg/mL) | 32 (≈ 9.4 µg/mL) | 53 (≈ 15.6 µg/mL) | 32 (≈ 9.4 µg/mL) | 40.7 (≈ 12 µg/mL) | inactive | inactive | inactive |  |  |  | 
